Data taken from ChEMBL document CHEMBL1149606, “Synthesis, 3D-QSAR, and docking studies of 1-phenyl-1H-1,2,3-triazoles as selective antagonists for beta3 over alpha1beta2gamma2 GABA receptors” (Bioorg Med Chem, 2007).

Legend:
[1] = target: GABA A receptor alpha-1/beta-2/gamma-2 (Homo sapiens); assay: Displacement of [3H]EBOB from human recombinant GABA alpha-1-beta-2-gamma-2 receptor expressed in HEK293 cells
Homo sapiens = organism: Homo sapiens; assay: Selectivity for human GABA-beta-3 receptor over human GABA alpha-1-beta-2-gamma-2 receptor
Method in brief: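 Selectivity from [³H]EBOB competition binding run separately on each receptor. β3 assay: membranes (50 µg protein) from hygromycin-selected Drosophila S2 cells stably expressing human β3, copper sulfate-induced 24 h before harvest; 0.5 nM [³H]EBOB, 10 mM Na phosphate/300 mM NaCl pH 7.5, 22 °C, 70 min. α1β2γ2 assay: membranes (150 µg) from stable HEK-293 cells; 1 nM [³H]EBOB, 50 mM Na phosphate/200 mM NaCl pH 7.4, 25 °C, 90 min. Both assays: GF/B filtration, scintillation counting, nonspecific binding with 5 µM EBOB, ≥3 repeats, probit IC50, then Cheng–Prusoff Ki (Kd 5.0 and 10.7 nM).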

[2] = target: T1, Gamma-aminobutyric acid receptor subunit beta-3 (Homo sapiens, UniProt P28472); assay: Displacement of [3H]EBOB from human recombinant GABAbeta3 receptor expressed in HEK293 cells; assay type: cell-based
T1 sequence (P28472 whole entry): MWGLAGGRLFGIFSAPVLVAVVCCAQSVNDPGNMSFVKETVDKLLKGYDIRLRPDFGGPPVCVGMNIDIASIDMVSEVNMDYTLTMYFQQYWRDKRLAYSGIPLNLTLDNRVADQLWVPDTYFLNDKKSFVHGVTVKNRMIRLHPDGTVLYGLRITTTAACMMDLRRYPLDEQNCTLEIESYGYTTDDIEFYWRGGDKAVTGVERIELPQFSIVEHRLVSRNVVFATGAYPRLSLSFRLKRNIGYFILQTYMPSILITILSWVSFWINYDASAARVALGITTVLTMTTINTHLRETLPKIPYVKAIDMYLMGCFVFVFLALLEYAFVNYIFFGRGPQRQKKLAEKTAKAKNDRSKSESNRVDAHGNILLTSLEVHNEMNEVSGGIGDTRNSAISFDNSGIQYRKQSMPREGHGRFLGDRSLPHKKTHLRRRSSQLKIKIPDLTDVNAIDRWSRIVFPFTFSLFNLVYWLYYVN

Musca domestica = assay: Insecticidal activity against house fly WHO/SRS assessed as mortality after 24 hrs; assay type: functional
Method in brief: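 Adult female houseflies, 3–5 days post-emergence, pretreated with piperonyl butoxide (10 µg in 1 µL acetone) 1 h before topical thoracic dosing of compound in 1 µL acetone at several doses; 30 flies per dose, kept at 25 °C with sugar and water. Mortality read at 24 h, three repeats; LD50 by probit on mean mortality.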

SMILES | Ki [1] | Ratio Ki (Homo sapiens) | Ki [2] | LD50 (Musca domestica)
C#Cc1cc(Cl)c(-n2cc(CCCC)nn2)c(Cl)c1 | > 9150 nM | > 264 | – | –
CCCCc1cnnn1-c1c(Cl)cccc1Cl | > 9150 nM | > 4.46 | – | –
CCCCCc1cn(-c2c(Cl)cc(C(F)(F)F)cc2Cl)nn1 | 1390 nM | 50 | – | –
CCCCc1cn(-c2c(Cl)cc(Br)cc2Cl)nn1 | > 9150 nM | > 293 | – | –
CCCCc1cn(-c2c(Cl)cc(Cl)cc2Cl)nn1 | > 9150 nM | > 111 | – | –
CCCCc1cn(-c2c(Cl)cc(C(F)(F)F)cc2Cl)nn1 | 1010 nM | 362 | – | –
FC(F)(F)c1cc(Cl)c(-n2cc(CCCCl)nn2)c(Cl)c1 | 616 nM | 378 | – | –
CCCCc1cn(-c2ccc(Br)cc2)nn1 | > 9150 nM | > 2.87 | – | –
CCc1c(C)nnn1-c1c(Cl)cc(C(F)(F)F)cc1Cl | – | – | 70.1 nM | –
CC(C)(C)c1cn(-c2c(Cl)cc(C(F)(F)F)cc2Cl)nn1 | 390 nM | 470 | – | 1.86 pmol
CCCCc1cnnn1-c1c(Cl)cc(Br)cc1Cl | > 9150 nM | > 11.7 | – | –
CCCc1c(CO)nnn1-c1c(Cl)cc(C(F)(F)F)cc1Cl | > 9150 nM | > 2.65 | 3450 nM | –
CCCCc1cnnn1-c1c(Cl)cc(Cl)cc1Cl | > 9150 nM | > 2.24 | – | –
CCCc1nnn(-c2c(Cl)cc(C(F)(F)F)cc2Cl)c1C | 322 nM | 166 | 1.94 nM | –
CCCc1nnn(-c2c(Cl)cc(C(F)(F)F)cc2Cl)c1CC | > 9150 nM | > 1130 | 8.07 nM | –
CCCc1nnn(-c2c(Cl)cc(C(F)(F)F)cc2Cl)c1CCl | 266 nM | 403 | 0.659 nM | 5.17 pmol
CCCCCc1cnnn1-c1c(Cl)cc(C(F)(F)F)cc1Cl | > 9150 nM | > 6.58 | – | –
C#Cc1ccc(-n2nncc2CCCC)cc1 | > 9150 nM | > 1.21 | – | –
FC(F)(F)c1cc(Cl)c(-n2cc(C3CCCCC3)nn2)c(Cl)c1 | 1500 nM | 127 | – | –

SMILES | Ki [1] | Ratio Ki (Homo sapiens) | Ki [2] | LD50 (Musca domestica)
CCc1nnn(-c2c(Cl)cc(C(F)(F)F)cc2Cl)c1C | 1060 nM | 150 | 7.08 nM | –
CCCc1c(CC)nnn1-c1c(Cl)cc(C(F)(F)F)cc1Cl | > 9150 nM | > 194 | 47.2 nM | –
CCCc1c(CCl)nnn1-c1c(Cl)cc(C(F)(F)F)cc1Cl | > 9150 nM | > 137 | 66.7 nM | –
CCCc1cnnn1-c1c(Cl)cc(C(F)(F)F)cc1Cl | > 9150 nM | > 12.1 | – | –
CCCc1nnn(-c2c(Br)cc(C(F)(F)F)cc2Br)c1C | > 9150 nM | > 673 | 13.6 nM | –
CCCCCCc1cn(-c2c(Cl)cc(C(F)(F)F)cc2Cl)nn1 | 1980 nM | 5.05 | – | –
FC(F)(F)c1cc(Cl)c(-n2nncc2-c2ccccc2)c(Cl)c1 | > 9150 nM | > 19.3 | – | –
CCc1nnn(-c2c(Cl)cc(C(F)(F)F)cc2Cl)c1CC | – | – | 4.27 nM | –
CCCc1nnn(-c2c(Cl)cc(C(F)(F)F)cc2Cl)c1CO | 387 nM | 153 | 2.53 nM | –
CCCc1cn(-c2c(Cl)cc(C(F)(F)F)cc2Cl)nn1 | 470 nM | 220 | – | –
CCCCCCc1cnnn1-c1c(Cl)cc(C(F)(F)F)cc1Cl | > 9150 nM | > 10.6 | – | –
Nc1c(-c2ccccc2)nnn1-c1c(Cl)cc(C(F)(F)F)cc1Cl | 1160 nM | 57.1 | – | –
CCCCc1cnnn1-c1ccc(Br)cc1 | > 9150 nM | > 3.35 | – | –
FC(F)(F)c1cc(Cl)c(-n2cc(-c3ccccc3)nn2)c(Cl)c1 | > 9150 nM | > 71.5 | – | –
CCCCc1cn(-c2c(Cl)cccc2Cl)nn1 | > 9150 nM | > 2.6 | – | –
CCCc1nnn(-c2c(Cl)cc(C(F)(F)F)cc2Cl)c1CCC | > 9150 nM | > 71.5 | 128 nM | –
CCCc1c(C)nnn1-c1c(Cl)cc(C(F)(F)F)cc1Cl | > 9150 nM | > 17 | 539 nM | –
CCCCc1cnnn1-c1ccc(C(F)(F)F)cc1 | > 9150 nM | > 1.73 | – | –
